From ChEMBL document CHEMBL3779801, “Discovery of the Selective CYP17A1 Lyase Inhibitor BMS-351 for the Treatment of Prostate Cancer” (ACS Med Chem Lett, 2016) come the findings set out here.

What is called IC50 is the concentration needed to halve the response being measured. As usually defined, the Cmax is the maximum level reached in the sampled fluid or tissue. By Papp A→B is commonly meant the apparent permeability from the apical to the basolateral side of a cell layer. By Papp B→A is commonly meant the apparent permeability from the basolateral to the apical side of a cell layer. As a reminder, the Tmax is the time at which the peak concentration occurs. The bioavailability is the share of a dose that reaches the circulation, judged against a reference dose that is usually intravenous. In general, clearance refers to a measure of how efficiently the substance is removed, as volume per time.

Data set [1] is described as follows: Inhibition of cynomolgus monkey CYP21A2 using hydroxy progesterone as substrate incubated for 120 mins by LC-MS method. More on the design: species or system Macaca fascicularis.
A short description of data set [2]: Cmax in cynomolgus monkey plasma at 4 mg/kg, po after 0.25 to 45 hrs by LC-MS/MS analysis. Type of data set: ADME, organism-based, Macaca fascicularis. On the set-up: dose 4 mg/kg, route oral. Put shortly:
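Cynomolgus monkeys were dosed orally from a solution formulation. Plasma parameters are given as mean ± standard deviation.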

For data set [3], the target named is T1, Cytochrome P450 11B1, mitochondrial (Homo sapiens, UniProt P15538).
T1 sequence (P15538 whole entry): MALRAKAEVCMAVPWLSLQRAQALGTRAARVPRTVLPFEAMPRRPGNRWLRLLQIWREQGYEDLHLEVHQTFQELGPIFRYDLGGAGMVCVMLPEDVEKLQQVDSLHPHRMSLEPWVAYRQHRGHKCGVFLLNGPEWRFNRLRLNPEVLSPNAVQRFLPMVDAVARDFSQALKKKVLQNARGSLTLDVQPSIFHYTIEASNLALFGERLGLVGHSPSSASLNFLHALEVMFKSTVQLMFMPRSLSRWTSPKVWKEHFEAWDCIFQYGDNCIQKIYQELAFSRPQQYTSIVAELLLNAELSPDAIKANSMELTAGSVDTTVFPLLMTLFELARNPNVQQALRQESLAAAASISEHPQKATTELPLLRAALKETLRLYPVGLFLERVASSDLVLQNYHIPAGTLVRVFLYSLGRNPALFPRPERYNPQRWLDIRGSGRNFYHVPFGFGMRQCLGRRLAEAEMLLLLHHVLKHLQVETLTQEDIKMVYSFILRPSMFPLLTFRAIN
Kind of data set: Inhibition of CYP11B1 in human H295R cells using deoxycorticosterone as substrate incubated for 48 hrs by LC-MS method. Type of data set: ADME, cell-based.

In data set [4] the target is T2, Steroid 17-alpha-hydroxylase/17,20 lyase (Macaca fascicularis, UniProt Q2XVA1).
T2 sequence (Q2XVA1 whole entry): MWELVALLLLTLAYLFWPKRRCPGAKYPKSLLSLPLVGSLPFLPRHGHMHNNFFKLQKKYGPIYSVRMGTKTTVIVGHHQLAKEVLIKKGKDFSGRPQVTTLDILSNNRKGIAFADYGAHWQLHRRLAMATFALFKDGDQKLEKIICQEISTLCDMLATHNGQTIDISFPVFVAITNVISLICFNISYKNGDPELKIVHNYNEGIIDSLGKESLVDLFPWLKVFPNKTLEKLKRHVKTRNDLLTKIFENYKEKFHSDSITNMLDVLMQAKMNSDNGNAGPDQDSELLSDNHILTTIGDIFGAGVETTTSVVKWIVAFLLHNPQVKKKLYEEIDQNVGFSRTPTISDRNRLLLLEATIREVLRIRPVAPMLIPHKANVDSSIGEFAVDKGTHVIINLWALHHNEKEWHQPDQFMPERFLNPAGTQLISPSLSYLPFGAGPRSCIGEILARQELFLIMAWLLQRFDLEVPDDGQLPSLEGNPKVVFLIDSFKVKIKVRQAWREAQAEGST
Put plainly: Selectivity ratio of cynomolgus monkey CYP17A1 hydroxylase activity using pregnenolone substrate to cynomolgus monkey CYP17A1 lyase activity using [3H]-hydroxypregnenolone substrate. The gist of the method: (§1)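 Hydroxylase and lyase activities were run with different enzyme preparations, so the hydroxylase/lyase ratios are estimates.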

Data set [5] is described as follows: Intrinsic permeability from apical to basolateral side in human Caco2 cells. The data set is classed as ADME, cell-based. The following applies: Caco-2. A general note: Caco-2 cells form a polarised layer with tight junctions and transporters.
Data set [6] can be described thus: Intrinsic permeability from basolateral to apical side in human Caco2 cells. The data set is classed as ADME, cell-based. The following applies: Caco-2.
A short description of data set [7]: Tmax in one day castrated cynomolgus monkey at 1.5 mg/kg, po bid. The data set is classed as ADME, organism-based, Macaca fascicularis. The following applies: male, in vivo. The gist of the method:
(§2)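 Castrated cynomolgus monkeys were studied over one day with oral BID dosing at time 0 and 8 h. Plasma levels were sampled at set time points over 1–24 h and reported as average ± standard deviation in nM, n = 4.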

Data set [8] concerns the target T2, Steroid 17-alpha-hydroxylase/17,20 lyase. Put plainly: Inhibition of CYP17A1 in cynomolgus monkey adrenal microsomes using [3H]-pregnenolone as substrate incubated for 45 mins by scintillation proximity assay in presence of NADPH. More on the design: species or system Adrenal gland. (SPA uses beads or plates that emit light when radiolabelled molecules are held near them.)

The target of data set [9] is T3, Steroid 17-alpha-hydroxylase/17,20 lyase (Homo sapiens, UniProt P05093).
T3 sequence (P05093 whole entry): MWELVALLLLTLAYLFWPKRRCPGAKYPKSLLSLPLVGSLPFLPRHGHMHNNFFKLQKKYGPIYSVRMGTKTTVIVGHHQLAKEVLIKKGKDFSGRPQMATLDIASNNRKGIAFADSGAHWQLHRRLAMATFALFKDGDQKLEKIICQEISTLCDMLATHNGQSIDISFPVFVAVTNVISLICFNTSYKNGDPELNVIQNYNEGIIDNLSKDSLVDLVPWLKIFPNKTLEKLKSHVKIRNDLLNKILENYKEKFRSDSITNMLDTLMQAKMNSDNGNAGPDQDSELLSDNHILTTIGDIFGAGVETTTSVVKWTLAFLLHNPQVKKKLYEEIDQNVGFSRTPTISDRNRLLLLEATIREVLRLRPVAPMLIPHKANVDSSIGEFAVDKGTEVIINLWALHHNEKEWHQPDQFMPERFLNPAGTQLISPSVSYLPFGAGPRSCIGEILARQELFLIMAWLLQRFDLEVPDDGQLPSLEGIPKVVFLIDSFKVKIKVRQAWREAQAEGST
Put plainly: Selectivity ratio of human CYP17A1 hydroxylase activity expressed in Escherichia coli using pregnenolone substrate to human CYP17A1 lyase activity expressed in HEK293 cell microsomes using [3H]-hydroxypregnenolone substrate. The gist of the method: as §1

The nature of data set [10]: Metabolic stability in mouse liver microsomes assessed as parent compound remaining at 0.5 uM incubated for 10 mins. Type of data set: ADME. The settings on record: read-out: Stability. Put shortly:
(§3)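 Compound at 0.5 μM was incubated with human, mouse or cynomolgus liver microsomes for 10 min.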
Background: Liver microsomes are vesicles of endoplasmic reticulum, rich in cytochrome P450 enzymes.

The target in data set [11] is T3, Steroid 17-alpha-hydroxylase/17,20 lyase. Put plainly: Inhibition of human CYP17A1 expressed in HEK293 cell microsomes using [3H]-pregnenolone as substrate incubated for 45 mins by scintillation proximity assay in presence of NADPH.
A further data set deals with Cynomolgus monkey. Kind of data set: Free plasma concentration in cynomolgus monkey plasma at 1 mg/kg, po by LC-MS/MS analysis. The following applies: in vivo. Type of data set: ADME, organism-based, Macaca fascicularis.
The nature of data set [12]: Tmax in one day castrated cynomolgus monkey at 1.5 mg/kg, po bid measured after second dose administered at 8 hrs. Type of data set: ADME, organism-based, Macaca fascicularis. The settings on record: male, in vivo. Put shortly:
as §2

A short description of data set [13]: Metabolic stability in cynomolgus monkey liver microsomes assessed as parent compound remaining at 0.5 uM incubated for 10 mins. The following applies: read-out: Stability. Type of data set: ADME, Macaca fascicularis. Put shortly:
as §3

In data set [14] the target is T2, Steroid 17-alpha-hydroxylase/17,20 lyase. Kind of data set: Inhibition of CYP17A1 in cynomolgus monkey using [3H]-pregnenolone as substrate incubated for 45 mins by scintillation proximity assay in presence of NADPH.
Data set [15] can be described thus: Oral bioavailability in cynomolgus monkey plasma at 4 mg/kg after 0.25 to 45 hrs by LC-MS/MS analysis. Type of data set: ADME, organism-based, Macaca fascicularis. The gist of the method: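 Oral bioavailability in cynomolgus monkey came from oral dosing of a solution formulation combined with a separate 2 mg/kg iv dose. Values are mean ± standard deviation.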

Data set [16] can be described thus: Clearance in cynomolgus monkey plasma at 2 mg/kg, iv by LC-MS/MS analysis. Type of data set: ADME, organism-based, Macaca fascicularis. The gist of the method: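 Cynomolgus monkeys were dosed intravenously. Plasma parameters are given as mean ± standard deviation.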

In the case of `Cc1ccncc1-c1cccc2c1ncn2CC(F)(F)F`, the IC50 in data set [1] was greater than 7500 nM; in data set [3], greater than 7500 nM; in [8], 2 nM; in data set [11], 19 nM; in data set [14], 4 nM. In addition, the Cmax in [2] was 3000 nM. In addition, the Selectivity ratio turned out to be 11 in [4] and 10 in data set [9]. Further, the Papp A→B in data set [5] is 40 ×10⁻⁶ cm/s. For the same compound, in [6], the Papp B→A was 30 ×10⁻⁶ cm/s. The figures for the Tmax in data set [7] and in data set [12] were 1 h and 9.5 h, respectively. The results for the remaining at 10 min, 0.5 µM in data set [10] and in [13] were 66% and 83%, respectively. Besides, in the data set with Cynomolgus monkey, the “Cp(f)” value turned out to be 80 nM. In data set [15], the bioavailability was 97%. The same compound registered a clearance in data set [16] of 19 mL/min/kg.
